Data as given in ChEMBL document CHEMBL1649383, “Mode of action of epoxyphomalins A and B and characterization of related metabolites from the marine-derived fungus Paraconiothyrium sp” (J Nat Prod, 2010).
In brackets after ≈: the same amount, converted by molar mass.

How the values were obtained:
[1] = tested on: SF-268; experiment: Cytotoxicity against human SF268 cells at 0.01 ug/ml relative to control; format: functional
[2] = Cytotoxicity against human CNXF 498NL cells at 0.01 ug/ml relative to control; format: functional
[3] = tested on: HT-29; experiment: Cytotoxicity against human HT-29 cells; format: functional, cell-based
How it was run: (§1)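 Monolayer cell survival and proliferation assay, run within a panel of 36 human tumor cell lines; IC50 determined per cell line.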

[4] = Cytotoxicity against human LXFL 1121L cells; format: functional, cell-based
How it was run: (§2)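 Monolayer cell survival and proliferation assay run across a panel of 36 human tumour cell lines; IC50 values determined.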

[5] = Cytotoxicity against human LXFA 629L cells; format: functional, cell-based; how it was run: as §2
[6] = tested on: MCF7; experiment: Cytotoxicity against human MCF7 cells; format: functional, cell-based; how it was run: as §2
[7] = tested on: OVCAR-3; experiment: Cytotoxicity against human OVCAR3 cells; format: functional, cell-based
How it was run: (§3)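 Monolayer cell survival and proliferation assay run across a panel of 36 human tumor cell lines, with IC50 determined from the resulting growth data.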

[8] = tested on: PANC-1; experiment: Cytotoxicity against human PANC1 cells; format: functional, cell-based; how it was run: as §3
[9] = tested on: CWR22R; experiment: Cytotoxicity against human 22Rv1 cells; format: functional, cell-based; how it was run: as §1
[10] = Cytotoxicity against human RXF 1781L cells; format: functional, cell-based; how it was run: as §3
[11] = Cytotoxicity against human BXF 1218L cells at 0.001 ug/ml relative to control; format: functional
[12] = Cytotoxicity against human CNXF 498NL cells at 0.001 ug/ml relative to control; format: functional
[13] = Cytotoxicity against human GXF251L cells at 0.001 ug/ml relative to control; format: functional
[14] = Cytotoxicity against human HNXF 536L cells at 0.001 ug/ml relative to control; format: functional
[15] = Cytotoxicity against human LXFL 1121L cells at 0.001 ug/ml relative to control; format: functional
[16] = tested on: MCF7; experiment: Cytotoxicity against human MCF7 cells at 0.001 ug/ml relative to control; format: functional
[17] = Cytotoxicity against human MEXF 462NL cells at 0.001 ug/ml relative to control; format: functional
[18] = tested on: OVCAR-3; experiment: Cytotoxicity against human OVCAR3 cells at 0.001 ug/ml relative to control; format: functional
[19] = tested on: CWR22R; experiment: Cytotoxicity against human 22Rv1 cells at 0.001 ug/ml relative to control; format: functional
[20] = Cytotoxicity against human PC3M cells at 0.001 ug/ml relative to control; format: functional, PC-3M
[21] = Cytotoxicity against human GXF251L cells at 0.01 ug/ml relative to control; format: functional
[22] = Cytotoxicity against human HNXF 536L cells at 0.01 ug/ml relative to control; format: functional
[23] = Cytotoxicity against human LXFA 289L cells at 0.01 ug/ml relative to control; format: functional
[24] = tested on: PANC-1; experiment: Cytotoxicity against human PANC1 cells at 0.01 ug/ml relative to control; format: functional
[25] = Cytotoxicity against human RXF 944L cells at 0.01 ug/ml relative to control; format: functional
[26] = Cytotoxicity against human UXF 1138L cells at 0.01 ug/ml relative to control; format: functional
[27] = tested on: T-24; experiment: Cytotoxicity against human T24 cells at 0.1 ug/ml relative to control; format: functional
[28] = tested on: SF-268; experiment: Cytotoxicity against human SF268 cells at 0.1 ug/ml relative to control; format: functional
[29] = Cytotoxicity against human GXF251L cells at 0.1 ug/ml relative to control; format: functional
[30] = tested on: NCI-H460; experiment: Cytotoxicity against human H460 cells at 0.1 ug/ml relative to control; format: functional
[31] = Cytotoxicity against human MEXF 462NL cells at 0.1 ug/ml relative to control; format: functional
[32] = Cytotoxicity against human MEXF 514L cells at 0.1 ug/ml relative to control; format: functional
[33] = Cytotoxicity against human MEXF 520L cells at 0.1 ug/ml relative to control; format: functional
[34] = Cytotoxicity against human OVXF 1619L cells at 0.1 ug/ml relative to control; format: functional
[35] = Cytotoxicity against human OVXF 899L cells at 0.1 ug/ml relative to control; format: functional
[36] = tested on: OVCAR-3; experiment: Cytotoxicity against human OVCAR3 cells at 0.1 ug/ml relative to control; format: functional
[37] = tested on: LNCaP; experiment: Cytotoxicity against human LNCAP cells at 0.1 ug/ml relative to control; format: functional
[38] = Cytotoxicity against human PC3M cells at 0.1 ug/ml relative to control; format: functional, PC-3M
[39] = Cytotoxicity against human PXF 1752L cells at 0.1 ug/ml relative to control; format: functional
[40] = Cytotoxicity against human CNXF 498NL cells at 1 ug/ml relative to control; format: functional
[41] = Cytotoxicity against human LXFA 526L cells at 1 ug/ml relative to control; format: functional
[42] = Cytotoxicity against human LXFL 529L cells at 1 ug/ml relative to control; format: functional
[43] = tested on: MCF7; experiment: Cytotoxicity against human MCF7 cells at 1 ug/ml relative to control; format: functional
[44] = Cytotoxicity against human MEXF 520L cells at 1 ug/ml relative to control; format: functional
[45] = tested on: CWR22R; experiment: Cytotoxicity against human 22Rv1 cells at 1 ug/ml relative to control; format: functional
[46] = Cytotoxicity against human RXF 1781L cells at 1 ug/ml relative to control; format: functional
[47] = Cytotoxicity against human RXF 486L cells at 1 ug/ml relative to control; format: functional
[48] = Cytotoxicity against human RXF 944L cells at 1 ug/ml relative to control; format: functional
[49] = Cytotoxicity against human BXF 1218L cells at 10 ug/ml relative to control; format: functional
[50] = tested on: NCI-H460; experiment: Cytotoxicity against human H460 cells at 10 ug/ml relative to control; format: functional
[51] = Cytotoxicity against human MEXF 276L cells at 10 ug/ml relative to control; format: functional, MEXF276L
[52] = Cytotoxicity against human MEXF 514L cells at 10 ug/ml relative to control; format: functional
[53] = tested on: OVCAR-3; experiment: Cytotoxicity against human OVCAR3 cells at 10 ug/ml relative to control; format: functional
[54] = Cytotoxicity against human RXF 1781L cells at 10 ug/ml relative to control; format: functional
[55] = Cytotoxicity against human RXF 486L cells at 10 ug/ml relative to control; format: functional
[56] = Cytotoxicity against human RXF 944L cells at 10 ug/ml relative to control; format: functional

SMILES: C=C1[C@@H](O)[C@H]2O[C@@]2(C[C@H]2C(C)=CC[C@H]3C(C)(C)CCC[C@]23C)[C@@H](O)[C@H]1O [EPOXYPHOLAMIN D]
- Activity [1]: 97%
- Activity [2]: 91%
- IC50 [3]: 10.8 µM
- IC70 [3]: 5.73 mg/L (≈ 15.8 µM)
- IC90 [3]: 8.41 mg/L (≈ 23.2 µM)
- IC50 [4]: 8.94 µM
- IC70 [4]: 5.35 mg/L (≈ 14.8 µM)
- IC90 [4]: 8.82 mg/L (≈ 24.3 µM)
- IC50 [5]: 3.2 µM
- IC70 [5]: 3.08 mg/L (≈ 8.51 µM)
- IC90 [5]: 8.22 mg/L (≈ 22.7 µM)
- IC50 [6]: 5.32 µM
- IC70 [6]: 4.01 mg/L (≈ 11.1 µM)
- IC90 [6]: 8.33 mg/L (≈ 23 µM)
- IC50 [7]: 1.96 µM
- IC70 [7]: 2.71 mg/L (≈ 7.48 µM)
- IC90 [7]: 12.6 mg/L (≈ 34.7 µM)
- IC50 [8]: 5.43 µM
- IC70 [8]: 4.2 mg/L (≈ 11.6 µM)
- IC90 [8]: 8.93 mg/L (≈ 24.6 µM)
- IC50 [9]: 2.48 µM
- IC70 [9]: 3.06 mg/L (≈ 8.45 µM)
- IC90 [9]: 10.6 mg/L (≈ 29.4 µM)
- IC50 [10]: 11.8 µM
- IC70 [10]: 7.69 mg/L (≈ 21.2 µM)
- IC90 [10]: 13.8 mg/L (≈ 38 µM)
- Activity [11]: 106%
- Activity [12]: 102%
- Activity [13]: 105%
- Activity [14]: 79%
- Activity [15]: 116%
- Activity [16]: 91%
- Activity [17]: 133%
- Activity [18]: 100%
- Activity [19]: 92%
- Activity [20]: 120%
- Activity [21]: 100%
- Activity [22]: 76%
- Activity [23]: 101%
- Activity [24]: 92%
- Activity [25]: 138%
- Activity [26]: 107%
- Activity [27]: 104%
- Activity [28]: 82%
- Activity [29]: 112%
- Activity [30]: 91%
- Activity [31]: 167%
- Activity [32]: 142%
- Activity [33]: 92%
- Activity [34]: 81%
- Activity [35]: 97%
- Activity [36]: 91%
- Activity [37]: 103%
- Activity [38]: 73%
- Activity [39]: 95%
- Activity [40]: 55%
- Activity [41]: 119%
- Activity [42]: 85%
- Activity [43]: 68%
- Activity [44]: 86%
- Activity [45]: 48%
- Activity [46]: 100%
- Activity [47]: 82%
- Activity [48]: 102%
- Activity [49]: 17%
- Activity [50]: 3%
- Activity [51]: 20%
- Activity [52]: 11%
- Activity [53]: 13%
- Activity [54]: 21%
- Activity [55]: 10%
- Activity [56]: 14%
